Experiments:
[1] = molecular target: GABA-A receptor; anion channel; assay: Inhibition of binding to GABA-A Benzodiazepine receptor; format: protein-complex assay
[2] = molecular target: Kappa-type opioid receptor (Cavia porcellus) (UniProt P41144); assay: Inhibitory activity for kappa opioid receptor
[3] = Enzyme inhibitory activity towards Matrix metalloproteases
[4] = molecular target: Kappa-type opioid receptor (Cavia porcellus, UniProt P41144); assay: Inhibition of Opioid receptor kappa 1 binding
Summary of the method: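 Kappa opioid radioreceptor binding in guinea pig brain homogenate with 3 nM [3H]U69,593 as radioligand, incubated 2.5 h at 25°C. Library mixtures were screened at 4 μg/mL. Data were normalized to percent inhibition using background and total binding.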

[5] = molecular target: Sigma non-opioid intracellular receptor 1 (Homo sapiens, UniProt Q99720); assay: Inhibitory activity towards Sigma opioid receptor type 1
[6] = molecular target: Acetylcholinesterase (Homo sapiens, UniProt P22303); assay: Enzyme inhibitory activity towards Acetylcholinesterase
[7] = molecular target: T1, Adenosine deaminase (Homo sapiens) (UniProt P00813)
T1 sequence (whole entry): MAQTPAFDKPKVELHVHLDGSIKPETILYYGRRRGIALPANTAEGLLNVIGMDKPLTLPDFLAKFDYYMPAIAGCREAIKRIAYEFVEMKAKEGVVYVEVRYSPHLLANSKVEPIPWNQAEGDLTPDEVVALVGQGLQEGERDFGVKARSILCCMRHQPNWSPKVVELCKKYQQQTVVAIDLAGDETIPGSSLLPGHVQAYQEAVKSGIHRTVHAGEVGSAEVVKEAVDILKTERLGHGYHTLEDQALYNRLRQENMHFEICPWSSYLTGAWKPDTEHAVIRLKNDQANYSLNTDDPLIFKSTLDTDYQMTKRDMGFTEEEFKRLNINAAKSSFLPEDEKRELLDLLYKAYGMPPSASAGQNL

[8] = molecular target: Mu-type opioid receptor (Homo sapiens, UniProt P35372); assay: Antagonistic activity towards Opioid receptor mu 1; format: functional
Sequence of Mu-type opioid receptor (P35372 whole entry): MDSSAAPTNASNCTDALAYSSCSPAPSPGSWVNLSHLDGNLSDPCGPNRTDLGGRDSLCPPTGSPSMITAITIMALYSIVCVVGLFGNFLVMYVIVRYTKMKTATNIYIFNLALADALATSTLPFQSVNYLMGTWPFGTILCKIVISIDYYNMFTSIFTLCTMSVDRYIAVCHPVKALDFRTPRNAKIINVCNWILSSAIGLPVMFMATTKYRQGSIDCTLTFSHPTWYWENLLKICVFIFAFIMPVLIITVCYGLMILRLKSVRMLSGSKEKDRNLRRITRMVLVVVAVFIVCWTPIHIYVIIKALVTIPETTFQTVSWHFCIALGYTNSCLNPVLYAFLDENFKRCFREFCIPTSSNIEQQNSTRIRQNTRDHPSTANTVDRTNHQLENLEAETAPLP

Sequence of Kappa-type opioid receptor (Cavia porcellus) (P41144 whole entry, looked up): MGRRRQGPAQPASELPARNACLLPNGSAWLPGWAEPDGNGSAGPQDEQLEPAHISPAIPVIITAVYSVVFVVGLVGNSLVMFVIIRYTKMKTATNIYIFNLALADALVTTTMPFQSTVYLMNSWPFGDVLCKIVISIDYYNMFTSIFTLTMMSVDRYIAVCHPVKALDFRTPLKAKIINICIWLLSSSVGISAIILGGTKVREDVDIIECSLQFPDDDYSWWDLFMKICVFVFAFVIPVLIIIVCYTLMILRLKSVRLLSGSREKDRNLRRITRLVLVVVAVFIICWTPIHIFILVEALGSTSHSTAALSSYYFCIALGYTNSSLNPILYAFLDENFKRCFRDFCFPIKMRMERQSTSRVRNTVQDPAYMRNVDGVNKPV
Sequence of Sigma non-opioid intracellular receptor 1 (Q99720 whole entry): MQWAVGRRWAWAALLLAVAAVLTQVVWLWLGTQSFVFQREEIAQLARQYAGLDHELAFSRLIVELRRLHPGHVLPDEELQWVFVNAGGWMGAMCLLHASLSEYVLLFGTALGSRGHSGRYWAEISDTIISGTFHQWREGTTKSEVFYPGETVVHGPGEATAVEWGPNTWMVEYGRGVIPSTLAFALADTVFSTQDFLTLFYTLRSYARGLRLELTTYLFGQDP
Sequence of Kappa-type opioid receptor (P41144 whole entry): as the sequence (P41144 whole entry, looked up) above
Sequence of Acetylcholinesterase (P22303 whole entry): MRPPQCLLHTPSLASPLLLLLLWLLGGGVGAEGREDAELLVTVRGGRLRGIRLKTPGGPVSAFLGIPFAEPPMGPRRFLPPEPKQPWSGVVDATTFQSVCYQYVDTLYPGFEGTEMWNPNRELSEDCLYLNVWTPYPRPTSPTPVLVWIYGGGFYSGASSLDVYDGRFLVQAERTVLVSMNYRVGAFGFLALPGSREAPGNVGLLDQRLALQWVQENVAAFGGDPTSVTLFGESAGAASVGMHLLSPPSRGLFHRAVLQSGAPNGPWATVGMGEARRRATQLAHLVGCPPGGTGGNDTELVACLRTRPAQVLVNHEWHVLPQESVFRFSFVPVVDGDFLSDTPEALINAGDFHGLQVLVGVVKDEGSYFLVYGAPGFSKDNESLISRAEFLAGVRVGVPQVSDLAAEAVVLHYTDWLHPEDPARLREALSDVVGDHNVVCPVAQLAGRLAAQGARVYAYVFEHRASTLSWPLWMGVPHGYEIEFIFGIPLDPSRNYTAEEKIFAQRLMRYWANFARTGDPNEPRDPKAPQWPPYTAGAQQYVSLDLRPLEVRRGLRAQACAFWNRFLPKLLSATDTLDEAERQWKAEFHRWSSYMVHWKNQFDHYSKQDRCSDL

SMILES	IC50 [2] [nM]	other results
O=c1cc(-c2ccccc2)oc2ccccc12 [FLAVONE]		Ki [1]: 17 nM
CC(N1C2=NC[C@H](C)N2C[C@@H]1C1CCCCC1)C12CC3CC(CC(C3)C1)C2 (stereo partly drawn)	1940	
O=C1CNC(=O)CN1 [DIKETOPIPERAZINE]		IC50 [3]: 30000 nM
C1CCC([C@H]2CN3C(=NC[C@@H]3C3CCCCC3)N2CCC2CC3CCC2C3)CC1 (stereo partly drawn)	560	
CC(C)C[C@@H]1CN2C(=NC[C@H]2C2CCCCC2)N1C(C)C12CC3CC(CC(C3)C1)C2 (stereo partly drawn)	1750	
CC(C)C[C@@H]1CN2C(=NC[C@@H]2C2CCCCC2)N1CC1CCC(C)CC1 (stereo partly drawn)	999	IC50 [4]: 3680 nM
CC(C)C[C@@H]1CN2C(=NC[C@@H]2C)N1CCCC1CCCCC1	5440	
CC(C)C[C@@H]1CN2C(=NC[C@@H]2C2CCCCC2)N1CCCC1CCCCC1	3740	
CC(C)C[C@@H]1CN2C(=NC[C@H]2C2CCCCC2)N1CC1CCC(C)CC1 (stereo partly drawn)	738	
O=C1CNC(=O)N1 [HYDANTOIN]		IC50 [5]: 62 nM
NC(=O)O [CARBAMIC ACID]		IC50 [6]: 67000 nM
C1CCC([C@H]2CN3C(=NC[C@H]3C3CCCCC3)N2CCC2CC3CCC2C3)CC1 (stereo partly drawn)	524	
Nc1ncnc2c1ncn2[C@@H]1O[C@H](CO)[C@@H](O)[C@H]1O		Ka [7]: 1e+08 M⁻¹
CC(N1C2=NC[C@@H](C3CCCCC3)N2C[C@@H]1C1CCCCC1)C12CC3CC(CC(C3)C1)C2 (stereo partly drawn)	> 10000	
CC(C)C[C@@H]1CN2C(=NC[C@@H]2C)N1C(C)C12CC3CC(CC(C3)C1)C2 (stereo partly drawn)	3640	
CC(C)C[C@@H]1CN2C(=NC[C@H]2C2CCCCC2)N1CCCC1CCCCC1	1770	
CC(C)C[C@@H]1CN2C(=NC[C@@H]2C2CCCCC2)N1C(C)C12CC3CC(CC(C3)C1)C2 (stereo partly drawn)	1210	
c1cc2c(cn1)CCCC2 [5,6,7,8-TETRAHYDROISOQUINOLINE]		IC50 [5]: 56 nM
CC(N1C2=NC[C@H](C3CCCCC3)N2C[C@@H]1C1CCCCC1)C12CC3CC(CC(C3)C1)C2 (stereo partly drawn)	1490	
CCCCCC(C)N (stereo not drawn) [TUAMINOHEPTANE]		IC50 [8]: 14 nM
CC1CCC(CN2C3=NC[C@H](C)N3C[C@@H]2C2CCCCC2)CC1 (stereo partly drawn)	5060	
CC(C)C[C@@H]1CN2C(=NC[C@@H]2C)N1CCC1CC2CCC1C2 (stereo partly drawn)	2310	

From ChEMBL document CHEMBL1132386, “Mixture-based synthetic combinatorial libraries” (J Med Chem, 1999)
